Test results: ChEMBL document CHEMBL4118130, “Modular synthesis of new C-aryl-nucleosides and their anti-CML activity” (Bioorg Med Chem Lett, 2018)
Active and inactive are the calls of the source. No cut-off for these calls is given here.

Assays:
K562 [1] = assay: Cytotoxicity in drug sensitive human K562 cells assessed as reduction in cell viability at 10 uM incubated for 48 hrs by XTT assay relative to imatinib; format: functional
K562 [2] = assay: Cytotoxicity in drug sensitive human K562 cells assessed as reduction cell viability incubated for 48 hrs by XTT assay; format: functional, cell-based; conditions: for IC50: K562, 48 h
In short: (§1)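 K562-S (imatinib-sensitive) or K562-R (imatinib-resistant) CML cells were exposed to a range of concentrations for 48 h. Viability was read by XTT, and the IC50 was derived from the dose-response.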

K-562R [3] = assay: Cytotoxicity in imatinib-resistant human K562R cells assessed as reduction cell viability incubated for 48 hrs by XTT assay; format: functional, cell-based; in short: as §1
K562 [4] = assay: Potency index, ratio of IC50 for AICAR to IC50 for test compound in drug sensitive human K562 cells assessed as reduction cell viability incubated for 48 hrs by XTT assay; format: functional
K562 [5] = assay: Induction of apoptosis in drug sensitive human K562 cells assessed as induction of caspase-3 cleavage after 6 hrs by Western blot method; format: functional, cell-based
In short: (§2)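 Cell lysates were probed by western blot for procaspase 3 and for PARP, its preferred substrate, in K562-S and K562-R cells. Cleavage was scored after 6 h and 24 h of treatment.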

K562 [6] = assay: Induction of apoptosis in drug sensitive human K562 cells assessed as induction of PARP cleavage after 6 hrs by Western blot method; format: functional, cell-based; in short: as §2
K-562R [7] = assay: Induction of apoptosis in imatinib-resistant human K562R cells assessed as induction of caspase-3 cleavage after 6 hrs by Western blot method; format: functional, cell-based; in short: as §2
K-562R [8] = assay: Induction of apoptosis in imatinib-resistant human K562R cells assessed as induction of PARP cleavage after 6 hrs by Western blot method; format: functional, cell-based; in short: as §2
K562 [9] = assay: Induction of apoptosis in drug sensitive human K562 cells assessed as induction of caspase-3 cleavage after 24 hrs by Western blot method; format: functional, cell-based; in short: as §2
K562 [10] = assay: Induction of apoptosis in drug sensitive human K562 cells assessed as induction of PARP cleavage after 24 hrs by Western blot method; format: functional, cell-based; in short: as §2
K-562R [11] = assay: Induction of apoptosis in imatinib-resistant human K562R cells assessed as induction of caspase-3 cleavage after 24 hrs by Western blot method; format: functional, cell-based; in short: as §2
K-562R [12] = assay: Induction of apoptosis in imatinib-resistant human K562R cells assessed as induction of PARP cleavage after 24 hrs by Western blot method; format: functional, cell-based; in short: as §2
K562 [13] = assay: Inhibition of autophagy in drug sensitive human K562 cells assessed as reduction in LC3-II accumulation by Western blot method; format: functional, cell-based
In short: (§3)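 Western blot of LC3 lipidation and cleavage, scored as conversion of LC3-I to LC3-II, in K562-S and K562-R cells. Untreated cells served as the baseline for LC3-II accumulation.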

K-562R [14] = assay: Inhibition of autophagy in imatinib-resistant human K562R cells assessed as reduction in LC3-II accumulation by Western blot method; format: functional, cell-based; in short: as §3

Row | Compound | Activity (K562 [1]) | other results
1 | COc1ccc(-c2cccn2C)cc1[C@@H]1O[C@H](COC(C)=O)[C@@H](OC(C)=O)[C@H]1OC(C)=O | Active | –
2 | COc1ccc(-c2ccco2)cc1[C@@H]1O[C@H](COC(C)=O)[C@@H](OC(C)=O)[C@H]1OC(C)=O | Active | –
3 | COc1ccc(C#Cc2ccc(C)cc2)cc1[C@@H]1O[C@H](COC(C)=O)[C@@H](OC(C)=O)[C@H]1OC(C)=O | Active | –
4 | COc1ccc(-c2ccccc2)cc1[C@@H]1O[C@H](CO)[C@@H](O)[C@H]1O | Active | –
5 | COc1ccc(C#Cc2ccc(F)cc2)cc1[C@@H]1O[C@H](COC(C)=O)[C@@H](OC(C)=O)[C@H]1OC(C)=O | Active | –
6 | COc1ccc(-c2cc3ccccc3s2)cc1[C@@H]1O[C@H](COC(C)=O)[C@@H](OC(C)=O)[C@H]1OC(C)=O | >30 - 80% | Activity (K562 [2]): Dose-dependent effect; IC50 (K562 [2]): 4000 nM; IC50 (K-562R [3]): 2.9 µM; Ratio IC50 (K562 [4]): 200; Activity (K562 [5]): inactive; Activity (K562 [6]): inactive; Activity (K-562R [7]): inactive; Activity (K-562R [8]): inactive; Activity (K562 [9]): inactive; Activity (K562 [10]): inactive; Activity (K-562R [11]): inactive; Activity (K-562R [12]): inactive; inhibition (K562 [13]): Active; inhibition (K-562R [14]): Active
7 | COc1ccc(-c2ccc3[nH]ccc3c2)cc1[C@@H]1O[C@H](CO)[C@@H](O)[C@H]1O | Active | –
8 | COc1ccc(-c2cccs2)cc1[C@@H]1O[C@H](CO)[C@@H](O)[C@H]1O | Active | –
9 | COc1ccc(C#Cc2ccsc2)cc1[C@@H]1O[C@H](CO)[C@@H](O)[C@H]1O | Active | –
10 | COc1ccc(C#Cc2ccccc2)cc1[C@@H]1O[C@H](CO)[C@@H](O)[C@H]1O | Active | –
11 | COc1ccc(-c2cccs2)cc1[C@@H]1O[C@H](COC(C)=O)[C@@H](OC(C)=O)[C@H]1OC(C)=O | >30% | –
12 | COc1ccc(-c2cc3ccccc3s2)cc1[C@@H]1O[C@H](CO)[C@@H](O)[C@H]1O | 16% | –
13 | COc1ccc(-c2cccc3ccccc23)cc1[C@@H]1O[C@H](COC(C)=O)[C@@H](OC(C)=O)[C@H]1OC(C)=O | >30% | –
14 | Cc1ccc(NC(=O)c2ccc(CN3CCN(C)CC3)cc2)cc1Nc1nccc(-c2cccnc2)n1 [IMATINIB] | – | IC50 (K562 [2]): 1100 nM; IC50 (K-562R [3]): > 50 µM
15 | COc1ccc(C#Cc2ccc(OC)c([C@@H]3O[C@H](COC(C)=O)[C@@H](OC(C)=O)[C@H]3OC(C)=O)c2)cc1 | >30% | –
16 | COc1ccc(C#Cc2ccc(C)cc2)cc1[C@@H]1O[C@H](CO)[C@@H](O)[C@H]1O | Active | –
17 | COc1ccc(-c2ccc(C)cc2)cc1[C@@H]1O[C@H](COC(C)=O)[C@@H](OC(C)=O)[C@H]1OC(C)=O | Active | –
18 | NC(=O)c1ncn([C@@H]2O[C@H](CO)[C@@H](O)[C@H]2O)c1N [ACADESINE] | – | IC50 (K-562R [3]): 800 µM
19 | COc1ccc(-c2ccco2)cc1[C@@H]1O[C@H](CO)[C@@H](O)[C@H]1O | Active | –
20 | COc1ccc(C#Cc2ccsc2)cc1[C@@H]1O[C@H](COC(C)=O)[C@@H](OC(C)=O)[C@H]1OC(C)=O | inactive | –
21 | COc1ccc(C#Cc2ccc(OC)c([C@@H]3O[C@H](CO)[C@@H](O)[C@H]3O)c2)cc1 | Active | –
22 | COc1ccc(-c2ccc(C)cc2)cc1[C@@H]1O[C@H](CO)[C@@H](O)[C@H]1O | Active | –
23 | COc1ccc(C#Cc2ccccc2)cc1[C@@H]1O[C@H](COC(C)=O)[C@@H](OC(C)=O)[C@H]1OC(C)=O | inactive | –
24 | COc1ccc(-c2ccc3[nH]ccc3c2)cc1[C@@H]1O[C@H](COC(C)=O)[C@@H](OC(C)=O)[C@H]1OC(C)=O | Active | –
25 | COc1ccc(C#Cc2ccc(F)cc2)cc1[C@@H]1O[C@H](CO)[C@@H](O)[C@H]1O | Active | –
26 | COc1ccc(-c2cccn2C)cc1[C@@H]1O[C@H](CO)[C@@H](O)[C@H]1O | Active | –
27 | COc1ccc(-c2cccc3ccccc23)cc1[C@@H]1O[C@H](CO)[C@@H](O)[C@H]1O | Active | –
28 | COc1ccc(-c2ccccc2)cc1[C@@H]1O[C@H](COC(C)=O)[C@@H](OC(C)=O)[C@H]1OC(C)=O | Active | –
